Screens deposited in PubChem BioAssay by several laboratories.
Compounds with a hit are over-represented: about 1.6% of the library has one in this group of screens.
Pemphigus Ab inh = inhibitors of pemphigus antibody binding to DSG3, primary screen, biochemical, bead-based, flow cytometry, scFv-GFP; Desmoglein-3 (Homo sapiens), P32926; DSG3-coupled beads, scFv-anti-DSG3-GFP binding; active compounds read low; binding (percent of control), % at 10 µM; 310,000 tested, 0.48% active; AID 588358, 2011;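 active = binding more than 3 SD below its plate's average and above zero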;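 note: hits lower antibody fragment binding to DSG3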
JMJD2C inh = inhibitors of GASC-1 histone demethylase, primary screen, biochemical, fluorescence, DELFIA europium | GST-JMJD2C(1-420) H3K9me3 demethylation | inhibition, % at 2.35 µM | 330,000 tested, 0.069% active;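 active = more than half of a compound's replicate wells show inhibition beyond 50%, single wells judged on their own value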;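 note: signal counts dimethyl H3K9 product captured on neutravidin plate; 0% = median of DMSO wells and 100% = 0.3 times that DMSO median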
T cell HTS = modulators of CD8 T cell-vesicle binding, primary screen, mouse 2C CD8+ T cells, flow cytometry | 2C CD8+ T cell-vesicle binding; active compounds read low | response (vesicle binding), % at 7 µM | 330,000 tested, 0.068% active;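 active = response, share of CD8 T cells binding vesicles, and their 90th percentile fluorescence all below set limits, cut at about 80% in these data, passing the limit was not always enough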;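 note: values below 100% mean blocked vesicle binding to the CD8+ T cells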
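material = purified 2C TCR transgenic mouse naive CD8+ T cells | controls = Unloaded micro-vesicles (low), QL9 vesicles with 0.7% DMSO (high) | detection = cytometric PE anti-B7-1 and Alexa647 anti-CD8 signals after 1% paraformaldehyde fixation | incubation = binding step 1.5 h, 37 °C, antibody labelling 20 min, ice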
HDAC3 inhib = HDAC3 deacetylase inhibitors, primary screen, biochemical, fluorescence, cell-free homogeneous; inhibition, % at 8.3 µM; 320,000 tested, 0.15% active; Histone deacetylase 3 (Homo sapiens), O15379; recombinant HDAC3, fluorogenic peptide/trypsin coupled; AID 2718, 2010; in the data active = inhibition above about 26%, passing the limit was not always enough
Target sequence (O15379 whole entry, looked up): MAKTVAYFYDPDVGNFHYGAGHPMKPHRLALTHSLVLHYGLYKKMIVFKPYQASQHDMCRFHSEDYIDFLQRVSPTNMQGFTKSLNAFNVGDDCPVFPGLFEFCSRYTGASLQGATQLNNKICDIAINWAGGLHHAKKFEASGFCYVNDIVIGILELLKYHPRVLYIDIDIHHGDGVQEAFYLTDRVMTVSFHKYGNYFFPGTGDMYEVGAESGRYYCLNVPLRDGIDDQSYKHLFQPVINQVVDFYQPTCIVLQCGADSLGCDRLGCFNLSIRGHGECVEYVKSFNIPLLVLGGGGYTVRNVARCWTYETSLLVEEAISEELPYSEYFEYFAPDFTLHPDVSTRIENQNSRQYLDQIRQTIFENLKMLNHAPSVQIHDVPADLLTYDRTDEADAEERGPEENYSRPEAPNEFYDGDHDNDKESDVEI
LANA-H2B inh = blockers of LANA interaction with H2A/H2B – biochemical, FP readout, HTS, primary screen; Protein LANA1 (Human herpesvirus 8 type P (isolate GK18)), Q9QR71; cell-free LANA-H2A/H2B peptide, fluorescence polarization; inhibition, % (concentration not given with the values); 320,000 tested, 0.6% active; in the data active = inhibition mostly above about 10%, no sharp cut-off; inactive = mostly below about 6.7%
Arr AP2 block = inhibitors of beta-arrestin/AP2 binding, primary screen, biochemical, GPCR trafficking, flow cytometry; FITC-arrestin peptide / GST-AP2 beads; AP2 beta2 appendage carries R879A mutation; AID 504490, 2011; inhibition, % at 10 µM; 340,000 tested, 0.31% active; beta-arrestin 1 C-terminal peptide binding to AP2 beta2-adaptin appendage (human);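 active = inhibition above a set limit, near 3 SD of compounds lacking own fluorescence, cut at about 54% in these data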;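 note: plate controls were DMSO wells for no effect and 5 µM unlabelled arrestin peptide for full effect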
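Assay system: GST-AP2 R879A bound to glutathione beads, E. coli-expressed; Medium: PBS with 0.05% Tween 20 and 0.1% BSA; Also added: fluorescein-tagged arrestin peptide at 50 nM final; Timing: 12 min plus 1 h, RT; Measured by: flow cytometry, FL1 (488/535 nm); Evaluation: percent drop in bead-associated FITC signal.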
Starred values were filed as active, the others as inactive.

For Nc1cccc(C(=O)c2ccccc2C(=O)O)c1 the results were Pemphigus Ab inh 78* and Arr AP2 block 32.
O=C(CSc1nc2ncc(Br)cc2[nH]1)c1ccc([N+](=O)[O-])cc1 was read as Pemphigus Ab inh 106, JMJD2C inh 1, T cell HTS 265, HDAC3 inhib -3, LANA-H2B inh 2 and Arr AP2 block 0.
`Cc1csc2nc(SCC(=O)Nc3ccccc3F)[nH]c(=O)c12` gave JMJD2C inh -5, T cell HTS 304, HDAC3 inhib -4, LANA-H2B inh 28* and Arr AP2 block 2.
Screening O=C(Nc1nccs1)c1ccc(-c2ccc(Cl)cc2)o1 returned Pemphigus Ab inh 91, JMJD2C inh 9, T cell HTS 216, HDAC3 inhib -2, LANA-H2B inh 5 and Arr AP2 block 23.
COc1ccc(C(=O)NCc2nnc(SCC(=O)N3CCc4ccccc43)n2CCc2ccccc2)cc1 was read as Pemphigus Ab inh 102, JMJD2C inh -3, T cell HTS 222, HDAC3 inhib -3, LANA-H2B inh 4 and Arr AP2 block -5.
Screening CC(=O)c1c(C)[nH]c(C(=O)Nc2cccc(C)n2)c1C returned Pemphigus Ab inh 114, JMJD2C inh -16, T cell HTS 348, HDAC3 inhib -4, LANA-H2B inh 9.4* and Arr AP2 block -4.
`CCN(C[C@H]1N[C@@](C)(C(=O)OC)[C@H]2C(=O)N(Cc3ccccc3)C(=O)[C@@H]12)S(=O)(=O)c1ccc(C)cc1` gave Pemphigus Ab inh 82, T cell HTS 294 and Arr AP2 block -3.
Screening Cc1ccc(NS(=O)(=O)c2ccc(Cl)nc2)c(C)c1 returned Pemphigus Ab inh inconclusive and Arr AP2 block -7.
`CCc1cc2cccc(C)c2nc1SCC(=O)c1ccc(NC(C)=O)cc1` gave Pemphigus Ab inh 110, JMJD2C inh 3, T cell HTS 240, HDAC3 inhib 0, LANA-H2B inh -4 and Arr AP2 block 4.
For c1ccc(CNc2ccc(N3CCOCC3)cc2)cc1 the results were JMJD2C inh 10, T cell HTS 360, HDAC3 inhib 3, LANA-H2B inh 17* and Arr AP2 block 2.
Cc1cc(NC(=O)CSCC(=O)OCC(=O)c2ccc(Br)cc2)no1 was read as Pemphigus Ab inh 99.
`CC(C)(Cc1ccccc1)NC(=O)C(=O)c1cn(CC(=O)N2CCOCC2)c2ccccc12` gave Pemphigus Ab inh 115, JMJD2C inh -25, T cell HTS 283, HDAC3 inhib -3, LANA-H2B inh 39* and Arr AP2 block 24.
C=CCn1c(SCc2c(C)noc2C)nc2sc(C)c(C)c2c1=O was read as Pemphigus Ab inh 100, JMJD2C inh 5, T cell HTS 495, HDAC3 inhib -4, LANA-H2B inh 56* and Arr AP2 block -5.
For CN(C)CC/C=C1\c2ccccc2COc2ccccc21 the results were Pemphigus Ab inh 100, JMJD2C inh -8, T cell HTS 500, LANA-H2B inh 70* and Arr AP2 block 2.
For CN(C)S(=O)(=O)c1cccc(N=C2NN=C(c3ccccc3)CS2)c1 the results were JMJD2C inh 1, T cell HTS 201, HDAC3 inhib 9 and LANA-H2B inh 44*.
`Cc1c(Cl)cccc1NC(=O)COC(=O)c1ccc(CN2CCCC2=O)cc1` gave Pemphigus Ab inh 117, JMJD2C inh 5, T cell HTS 266, HDAC3 inhib -4, LANA-H2B inh 4 and Arr AP2 block -1.
For Cc1cccc2cc(CN(CCN3CCOCC3)C(=O)Nc3ccccc3F)c(=O)[nH]c12 the results were Pemphigus Ab inh 91, JMJD2C inh 1, T cell HTS 225 and Arr AP2 block -8.
CCCCOC(=O)c1ccc(NC(=O)C(=O)NCc2ccncc2)cc1 was read as Pemphigus Ab inh 122, JMJD2C inh -19, T cell HTS 0.0*, HDAC3 inhib 0, LANA-H2B inh 2 and Arr AP2 block 6.
For Nc1ccc2nc(SCc3ccccc3F)sc2c1 the results were Pemphigus Ab inh 105, JMJD2C inh 1, T cell HTS 568, HDAC3 inhib 15, LANA-H2B inh 1 and Arr AP2 block -19.
`N=C(N)c1ccc(OCCCCCOc2ccc(C(=N)N)cc2)cc1` gave Pemphigus Ab inh 100, JMJD2C inh -8, T cell HTS 494, HDAC3 inhib 61*, LANA-H2B inh -3 and Arr AP2 block 24.
Screening Cc1occc1C(=O)N/N=C/c1cccc2ccccc12 returned Pemphigus Ab inh 110, JMJD2C inh 0, T cell HTS 256, HDAC3 inhib -2, LANA-H2B inh 8 and Arr AP2 block -4.
`CC(C)(C)OC(=O)NCCCCCc1cn([C@@H](CO)C(=O)NCCCCCCCCCCC(=O)N2CCN(C(=O)OC(C)(C)C)CC2)nn1` gave Pemphigus Ab inh 105, JMJD2C inh 2, T cell HTS 314, HDAC3 inhib 31*, LANA-H2B inh -2 and Arr AP2 block -6.
`COc1ccccc1NC(=O)C1=C(C)N(c2ccccc2)C(=S)NC1c1cccc(C(F)(F)F)c1` (stereo not drawn) gave Pemphigus Ab inh 102, JMJD2C inh 0, T cell HTS inactive, HDAC3 inhib -4, LANA-H2B inh 2 and Arr AP2 block 3.
For CCC(C)NC(=O)CSc1nc2ccccc2c(=O)n1-c1c(C)n(C)n(-c2ccccc2)c1=O (stereo not drawn) the results were Pemphigus Ab inh 98, JMJD2C inh 2, T cell HTS 133, HDAC3 inhib -1, LANA-H2B inh 100* and Arr AP2 block -3.
Screening CC(C)c1nnc(NC(=O)CCC(=O)NCc2cccs2)s1 returned Pemphigus Ab inh 96, JMJD2C inh 7, T cell HTS 555, HDAC3 inhib -3, LANA-H2B inh 18* and Arr AP2 block 19.
`COc1cccc(-n2nnc3c(=O)n(C/C=C/c4ccccc4)cnc32)c1` gave Pemphigus Ab inh 113, JMJD2C inh -24, T cell HTS 624, LANA-H2B inh -2 and Arr AP2 block 5.
Screening COc1ccc(NC(=S)NNC(=O)OC(C)(C)C)cc1OC returned Pemphigus Ab inh 100, JMJD2C inh -6, T cell HTS 268, HDAC3 inhib 1, LANA-H2B inh 33* and Arr AP2 block -5.
